KCNQ1 pot – potentiators or activators of KCNQ1 channel, primary screen, cell-based, thallium flux, high-throughput; CHO-K1 KCNQ1, thallium flux FluxOR fluorescence; hits give high values; Potassium voltage-gated channel subfamily KQT member 1 (Homo sapiens), P51787; 0.35% of 310,000 active; B-score at 10 µM;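 active means fluorescence ratio B-score, a plate-corrected score, at least three library SD, with initial intensity B-score within 5 SD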
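Assay system: CHO-K1 cells stably expressing KCNQ1. Medium: assay buffer for compound exposure, DMSO matched across wells. Timing: 37 °C overnight plating, 90-min dark dye load, 20-min compound pretreatment. Signal: kinetic FluxOR fluorescence, 10 s baseline plus 110 s post-stimulus.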
KCNQ1 inh – inhibitors of human KCNQ1 channel, primary screen, cell-based, thallium flux, high-throughput | 1.3% of 310,000 active | CHO-K1 KCNQ1, FluxOR thallium flux fluorescence; hits give high values | B-score at 10 µM | AID 2642, 2010 | Potassium voltage-gated channel subfamily KQT member 1 (Homo sapiens), P51787;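 active means compounds whose thallium flux B-score, printed positive for inhibition, exceeds three library SD while starting fluorescence stays within three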;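 further: channel opened by potassium depolarization with thallium stimulus after 20 min compound exposure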
hERG protect – hERG rescue from dofetilide block, primary screen, cell-based, CHO-hERG, FluxOR thallium flux, dofetilide IC70. Voltage-gated inwardly rectifying potassium channel KCNH2 (Homo sapiens), Q12809. dofetilide IC70 present. activation (rescue from dofetilide block), less the hit threshold, % at 10 µM. 0.51% of 310,000 active. AID 1511, 2009;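 active means activation above the mean of controls blocked by dofetilide plus 5 SD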;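 further: thallium influx through hERG after potassium depolarization seen as dye fluorescence rise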
Target sequence (Q12809 whole entry, looked up): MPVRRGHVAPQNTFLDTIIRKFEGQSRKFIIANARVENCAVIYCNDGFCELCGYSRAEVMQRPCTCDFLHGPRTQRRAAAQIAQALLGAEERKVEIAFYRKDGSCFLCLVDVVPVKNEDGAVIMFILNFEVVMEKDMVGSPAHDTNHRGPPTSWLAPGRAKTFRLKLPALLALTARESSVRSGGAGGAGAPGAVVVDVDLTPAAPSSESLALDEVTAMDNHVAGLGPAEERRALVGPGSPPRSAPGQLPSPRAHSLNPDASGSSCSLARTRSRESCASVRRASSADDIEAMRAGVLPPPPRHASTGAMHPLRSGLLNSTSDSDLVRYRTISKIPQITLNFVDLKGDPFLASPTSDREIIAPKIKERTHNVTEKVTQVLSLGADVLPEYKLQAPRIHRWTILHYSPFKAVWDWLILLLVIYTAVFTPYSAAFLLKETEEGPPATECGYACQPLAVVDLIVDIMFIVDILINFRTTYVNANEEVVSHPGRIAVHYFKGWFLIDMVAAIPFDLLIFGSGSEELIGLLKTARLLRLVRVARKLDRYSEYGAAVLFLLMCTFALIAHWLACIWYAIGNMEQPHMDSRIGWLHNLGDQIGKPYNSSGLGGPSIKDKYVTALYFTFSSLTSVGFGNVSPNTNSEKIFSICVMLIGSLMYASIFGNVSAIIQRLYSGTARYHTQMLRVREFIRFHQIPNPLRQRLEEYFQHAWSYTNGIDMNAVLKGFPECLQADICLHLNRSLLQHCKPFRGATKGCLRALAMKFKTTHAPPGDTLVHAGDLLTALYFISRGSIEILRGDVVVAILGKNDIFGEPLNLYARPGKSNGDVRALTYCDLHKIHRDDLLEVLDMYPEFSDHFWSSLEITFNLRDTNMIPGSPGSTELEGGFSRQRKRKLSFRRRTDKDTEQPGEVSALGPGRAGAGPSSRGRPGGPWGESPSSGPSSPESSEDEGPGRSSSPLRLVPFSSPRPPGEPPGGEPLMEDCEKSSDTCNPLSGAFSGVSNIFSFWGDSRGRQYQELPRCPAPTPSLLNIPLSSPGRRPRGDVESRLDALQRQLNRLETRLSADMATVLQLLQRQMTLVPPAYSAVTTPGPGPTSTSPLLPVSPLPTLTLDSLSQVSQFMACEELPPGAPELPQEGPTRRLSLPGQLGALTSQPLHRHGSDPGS
KCNK9 block – KCNK9 potassium channel inhibitors, primary screen, HEK293 cells, thallium flux | B-score at 10 µM | 1.2% of 310,000 active | FluxOR thallium flux fluorescence; hits give low values;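 active means ratio B-score over 3 SD below the library mean, with starting fluorescence within 5 SD of its mean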;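 further: negative B-score means less thallium flux so channel inhibition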
KCNK3 block – human KCNK3 channel inhibitors, primary screen, CHO cells, FluxOR thallium flux, B-score. FluxOR fluorescence; hits give low values. B-score at 10 µM. AID 602410, 2012. Potassium channel subfamily K member 3 (Homo sapiens), O14649. 0.84% of 340,000 active;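 active means B-score under library mean minus 4 SD, starting fluorescence ratio at most library mean plus 5 SD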;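 further: more negative B-score means stronger inhibition of thallium flux through KCNK3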
PHOSPHO1 block – PubChem AID 1565; Phosphoethanolamine/phosphocholine phosphatase (Homo sapiens), Q8TCT1; recombinant PHOSPHO1, absorbance phosphatase assay; inhibition, % at 13.3 µM; 1.1% of 290,000 active; in the data active means inhibition above about 60%
KCNK9 block conf – KCNK9 potassium channel inhibitors, confirmation, HEK293 cells, thallium flux, duplicate; shares compounds with KCNK9 block; inhibition, % at 10 µM; 43% of 4,900 active; FluxOR thallium flux fluorescence;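 active means thallium signal inhibited by more than 5 SD of the compound-free buffer control wells, on both duplicate plates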;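 further: 0% = assay buffer control wells without compound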
Kir2-1 spec – mouse Kir2.1 channel inhibition, confirmation, selectivity assay for KCNK9 modulator project, cell-based, HEK293, thallium flux. shares compounds with KCNK9 block. AID 492993, 2010. Kir2.1 cells, FluxOR thallium flux fluorescence. inhibition, % at 10 µM. 4% of 4,900 active;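 active means thallium signal drop more than 5 SD beyond the mean of the no-compound control wells, seen in both duplicate plates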;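 further: signal is fluorescence rise after thallium addition divided by baseline fluorescence; plate controls were assay buffer only for no effect and full block by chlorpromazine control for full effect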
KCNK9 uninduced – thallium flux in non-induced HEK293 cells, confirmation, counter-screen for KCNK9 inhibitor project, cell-based, second counter screen, non-induced KCNK9-HEK293; inhibition, % at 10 µM; 40% of 4,900 active; shares compounds with KCNK9 block; AID 492997, 2010; FluxOR thallium flux;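 active means thallium signal drop beyond 5 SD of the untreated control mean, on both duplicate plates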;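 further: plate controls were buffer only IC0 wells for no effect and SID17386958 at its maximal inhibitory level for full effect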
Starred values were filed as active, the others as inactive; i = inactive; x = no result given. This is a sample that favours compounds with a hit; in the whole collection about 4% have one here.

SMILES | KCNQ1 pot | KCNQ1 inh | hERG protect | KCNK9 block | KCNK3 block | PHOSPHO1 block | KCNK9 block conf | Kir2-1 spec | KCNK9 uninduced
Cc1noc(NS(=O)(=O)c2ccc(NC(=O)C(Cl)(Cl)Cl)cc2)c1C | i | i | -6.4 | i | i | 52.7 | x | x | x
O=C(CCNc1cc(Cl)cc(Cl)c1)c1cccs1 | i | i | -16.6 | -8.73* | i | 42.0 | i | i | 38.5%*
CCc1ccc(NC(=O)COc2ccc(F)cc2C(=O)c2cnn(-c3ccccc3)c2)cc1 | i | i | -10.0 | i | i | -1.8 | i | i | i
COc1cc(OC)nc(Oc2ccccc2C(=O)Oc2ccc(Cl)cc2)n1 | i | i | 1.2 | -8.98* | i | 58.9 | 44.5%* | i | 39.0%*
Cc1ccccc1N1CCN(c2ncnc3scc(-c4cccs4)c23)CC1 | i | i | -17.8 | -13.6* | i | 31.4 | 44.5%* | i | i
COc1ccccc1NC(=O)Nc1sccc1-c1nc2ccccc2s1 | i | i | -5.3 | -12.8* | i | 20.3 | 69.5%* | i | 39.5%*
COC(=O)c1ccc(C(C(=O)NC2CCCCC2)N(Cc2ccc(F)cc2)C(=O)Cc2cccs2)cc1 (configuration not stated) | i | i | -2.6 | -10.5* | i | 5.7 | i | i | 31.0%*
Cc1cc(C)c(C(=O)OCC(=O)Nc2cccc(S(=O)(=O)N3CCCCC3)c2)c(C)c1 | i | 6* | -19.4 | i | i | x | i | i | i
Clc1ccc(SCCOCCN2CCc3ccccc3C2)cc1 | i | i | -8.6 | i | i | 21.5 | i | i | i
CCSc1nc(N2CCCCC2)c2c(c1C#N)CCCC2 | i | i | -12.5 | -12.5* | i | 4.6 | 57.0%* | i | 45.5%*
COc1ccc(C2c3c(-c4ccccc4O)n[nH]c3C(=O)N2Cc2ccco2)cc1OC (configuration not stated) | i | i | -19.9 | i | i | 32.7 | x | x | x
CCC(=O)c1ccccc1OCCN1CCN(Cc2ccccc2)CC1 | i | i | -8.1 | i | i | -7.0 | i | i | i
COCC1CCN(C(=O)c2cc(COc3ccc4c(c3)CCCC4)on2)C1 (configuration not stated) | i | i | -12.6 | i | i | 31.3 | i | i | i
Cc1cc(C)cc(OCC(=O)O/N=C(\N)c2ccccc2Cl)c1 | i | i | -5.8 | i | i | 51.2 | i | i | i
O=C(COc1ccc2ccccc2c1)Nc1cccc2cccnc12 | i | i | -12.9 | -8.68* | i | 15.9 | 45.5%* | i | 39.0%*
Cc1cc(C)c2nc(Cl)c(CN(Cc3ccco3)C(=O)Nc3ccccc3C)cc2c1 | i | i | -9.4 | i | i | 32.6 | i | i | i
Cc1ccc(-c2nc(C(=O)NCC3CCCO3)cc3c2[nH]c2ccccc23)cc1 (configuration not stated) | i | 12* | -37.6 | -16.7* | i | 33.8 | 65.0%* | i | 33.0%*
CN1CCN(C(=O)N(c2ccccc2)c2ccccc2)CC1 | i | i | -11.7 | i | i | x | x | x | x
N#Cc1c(SCc2ccccc2)nc(N2CCOCC2)c2c1CCCC2 | x | x | x | x | i | 8.8 | x | x | x
O=C(Nc1cc([N+](=O)[O-])ccc1O)c1cccc(C(=O)Nc2cc([N+](=O)[O-])ccc2O)c1 | i | i | -5.3 | i | i | 9.7 | x | x | x
CCCC[C@@H]1CCCO[C@@](C(=O)NCc2ccc(C)o2)(C(F)(F)F)C1 | i | i | -9.4 | i | i | x | i | i | i
Cc1ccc2c(c1)C1(OCCCO1)C(=O)N2CC(=O)NN | i | i | -6.9 | i | i | x | x | x | x
COc1ccc(C(=O)CC(=O)c2ccccc2)cc1 | i | i | -7.7 | i | i | x | x | x | x
O=C(O)c1ccc(N/N=C/C=C/c2ccc([N+](=O)[O-])o2)cc1 | i | i | -4.5 | i | i | 26.5 | x | x | x
OCCN1CCN(CCOc2cccc(Cl)c2)CC1 | i | i | -3.4 | i | i | 10.5 | i | i | i
SMILES | KCNQ1 pot | KCNQ1 inh | hERG protect | KCNK9 block | KCNK3 block | PHOSPHO1 block | KCNK9 block conf | Kir2-1 spec | KCNK9 uninduced
COC(=O)c1cc2c(cc1Cl)SC(=NCCCN1CCOCC1)NS2(=O)=O | i | i | -8.3 | i | i | -17.9 | x | x | x
Cc1nn(S(=O)(=O)c2cccs2)c(C)c1Sc1ccccc1 | x | x | x | x | x | 3.8 | x | x | x
COc1ccc(C(=O)Nc2cc(OCc3ccccc3)c(Cl)cc2Cl)cc1 | i | i | -15.6 | -15.9* | i | 24.2 | 58.5%* | i | i
Clc1cc(Cl)cc(CSc2nnc(-c3sccc3-n3cccc3)o2)c1 | i | i | -7.0 | i | i | 40.5 | x | x | x
O=C(COc1ccc(Cl)cc1Cl)NCCCCc1ccccc1 | i | i | -11.5 | i | i | 8.9 | i | i | 24.5%*
Cc1ccc(C(c2nnnn2C2CCCC2)N2c3ccccc3CC2C)cc1 (configuration not stated) | i | 7* | -14.4 | -10.8* | i | 3.0 | 70.5%* | i | 49.5%*
O=C(CC(Nc1ccc(F)cc1)c1ccccc1)c1ccccc1 (configuration not stated) | i | i | -8.8 | -11.3* | i | -13.9 | i | i | i
C[C@H](NC(=O)c1ccco1)C(=O)NNC(=O)c1ccc(F)cc1 | x | x | x | x | i | x | x | x | x
CCOC(=O)c1sc(=NC(=O)c2ccccc2Br)n(C)c1C | i | i | -3.8 | i | i | 22.3 | x | x | x
CCN1C(=O)C2(Nc3ccccc3-c3nc4ccccc4n32)c2cc(OC)ccc21 (configuration not stated) | i | i | -13.3 | -15.2* | i | 30.3 | 57.5%* | i | 24.5%*
CCC(OCC(O)CN1CCN(CCN2C(=O)c3cccc4cccc(c34)C2=O)CC1)c1ccccc1 (configuration not stated) | i | i | -18.1 | i | i | 15.9 | i | i | i

High-throughput results deposited in PubChem BioAssay by several laboratories.
